Measured values as given in PubChem BioAssay.
Activity calls are given as the source filed them.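 How the source made its calls, unless noted: active means Her2 level under about 52% in both replicate screens, with viability over 70% of control (limit read from the data); inconclusive means Her2 under the limit in one screen only, or viability under 70%; inactive means Her2 level above the set limit.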

Tests used:
[1] = reducers of endogenous Her2 protein level, primary screen, SKBR3 breast tumor cells, AlphaScreen, ATP viability (AID 461); conditions: 18-24 h, measured here: SKBR3 viability, ATP luminescence, at 10 µM;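 on Her2 level: lower value means less Her2 protein in the cells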;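 on viability: percent of carrier control wells set as 100% viability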
[2] = target: Receptor tyrosine-protein kinase erbB-2 (Homo sapiens) (UniProt P04626); test: as above; conditions: 18-24 h, at 10 µM, stronger effect = lower value
Receptor tyrosine-protein kinase erbB-2 (Homo sapiens), sequence (P04626 whole entry, looked up): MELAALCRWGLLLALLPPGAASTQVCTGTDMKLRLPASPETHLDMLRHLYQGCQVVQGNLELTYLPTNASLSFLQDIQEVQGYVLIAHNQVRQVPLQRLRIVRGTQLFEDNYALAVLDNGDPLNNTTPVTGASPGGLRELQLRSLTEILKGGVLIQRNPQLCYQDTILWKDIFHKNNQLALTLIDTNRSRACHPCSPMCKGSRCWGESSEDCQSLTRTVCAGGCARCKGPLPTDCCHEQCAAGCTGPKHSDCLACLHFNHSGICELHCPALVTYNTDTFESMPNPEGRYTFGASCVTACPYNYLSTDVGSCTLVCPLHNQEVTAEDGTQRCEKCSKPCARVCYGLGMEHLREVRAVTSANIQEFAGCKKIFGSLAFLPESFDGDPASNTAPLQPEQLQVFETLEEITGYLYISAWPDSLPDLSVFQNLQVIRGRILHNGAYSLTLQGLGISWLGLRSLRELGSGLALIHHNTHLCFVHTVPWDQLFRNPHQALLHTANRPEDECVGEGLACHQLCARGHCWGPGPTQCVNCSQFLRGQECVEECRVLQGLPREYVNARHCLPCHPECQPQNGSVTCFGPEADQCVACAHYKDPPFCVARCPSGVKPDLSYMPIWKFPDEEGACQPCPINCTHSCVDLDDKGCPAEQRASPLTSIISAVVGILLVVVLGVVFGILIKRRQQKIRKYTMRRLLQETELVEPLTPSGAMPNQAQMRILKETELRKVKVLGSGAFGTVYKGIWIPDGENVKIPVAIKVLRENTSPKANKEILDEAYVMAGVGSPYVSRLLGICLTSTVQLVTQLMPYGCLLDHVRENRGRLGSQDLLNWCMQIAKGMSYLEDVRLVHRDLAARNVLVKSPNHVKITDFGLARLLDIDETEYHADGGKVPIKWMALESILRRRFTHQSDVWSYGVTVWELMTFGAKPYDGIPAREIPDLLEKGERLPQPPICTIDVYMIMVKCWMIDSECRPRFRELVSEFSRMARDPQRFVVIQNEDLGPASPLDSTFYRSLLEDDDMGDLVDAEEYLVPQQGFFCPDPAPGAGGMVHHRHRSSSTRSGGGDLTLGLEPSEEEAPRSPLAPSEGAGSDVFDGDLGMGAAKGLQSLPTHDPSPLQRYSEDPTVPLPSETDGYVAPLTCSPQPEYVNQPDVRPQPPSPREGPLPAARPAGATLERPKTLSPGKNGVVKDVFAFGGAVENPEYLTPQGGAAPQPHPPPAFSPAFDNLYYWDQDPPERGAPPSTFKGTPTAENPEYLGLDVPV

[3] = SK-BR-3 cell growth inhibitors, pilot screen, 24 h, human (AID 572;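 active means viability at or below 10% of carrier control in both of two separate runs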;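 further: compound exposure lasted between 18 and 24 h rather than exactly 24 h; 100% = carrier-treated control wells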); conditions: SK-BR-3 viability, CellTiter-Glo luminescence, at 10 µM, stronger effect = lower value
[4] = HUVEC growth inhibition – cell-based, human, primary screen (AID 575;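 active means viability at or below 30% in both replicate assays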;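 further: 100% = median of untreated cell wells with 0.1% DMSO on each plate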); conditions: HUVEC proliferation, CellTiter-Glo luminescence, 72 h; at 10 µM; stronger effect = lower value
Procedure, shortened: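 material = primary HUVEC, no more than 12 passages | input = 1250 cells per well | controls = vehicle and MePR control wells | measured by = CTG luminescence | times = 72 h compound incubation | format = collagen-coated 384-well format | read-out = % viability vs DMSO wells | doses = single 10 µM dose, 0.1% DMSO, from 5x medium stock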

[5] = growth inhibitors of H69AR lung tumor, primary screen, human, duplicate replicates (AID 580;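 active means viability at or under a set limit in both replicates, limit being median viability minus 3 SD, cut at about 48% in these data, passing the limit was not always enough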;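 further: 100% = mean luminescence of untreated wells and 0% = no signal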); conditions: H69AR lung tumor cells viability, ATP luminescence, 72 h; at 10 µM; stronger effect = lower value
[6] = reversal of MRP1-mediated doxorubicin resistance, pilot screen, H69AR cells, doxorubicin co-treatment (AID 601;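 active means viability loss from added drug above about 55%, and viability with drug at most 40%, in both replicates, limit read from the data, passing the limit was not always enough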); conditions: CellTiter-Glo, 72 h, at 10 µM; for differential viability (reversal): stronger effect = higher value
[7] = 384-well plate pilot, post-Golgi transport modulator project, inhibition of yeast transport mutant growth (AID 636; in the data active means inhibition above about 31%); conditions: absorbance 615 nm, about 18 h, stronger effect = higher value
[8] = growth suppression of yeast trafficking mutant, preliminary HTS, modulators of trafficking downstream of Golgi apparatus project, 1536-format plate, OD 615 nm (AID 637; in the data active means inhibition above about 30%); conditions: yeast transport mutant growth, absorbance 615 nm, 18 h; stronger effect = higher value
[9] = H69AR cells + 2 uM doxorubicin, measured here: viability with 2 uM doxorubicin, stronger effect = lower value
[10] = H69AR cells, compound alone cytotoxicity

Row | SMILES | viability [1] | Her2 level [2] | viability [3] | viability [4] | viability [5] | differential viability (reversal) ([6]; H69AR cells + 2 uM doxorubicin) | viability [6, 9] | viability [6, 10] | inhibition [7] | inhibition [8]
1 | C=CCn1c(COc2ccccc2)nnc1SCC(=O)C(C)(C)C | 78% | 107% (inactive) | 78% (inactive) | 102% (inactive) | 97.8% (inactive) | 5.13% (inactive) | 92.6% | 97.8% | -1.95% (inactive) | -4.67% (inactive)
2 | CCCCc1c(O)nc(SCC(=O)c2ccccc2)[nH]c1=O | 105% | 102% (inactive) | 105% (inactive) | 89% (inactive) | 104% (inactive) | 21.1% (inactive) | 83% | 104% | -4.87% (inactive) | 11.8% (inactive)
3 | CC(C)(C)n1ncc2c(=O)n(CC(=O)NCCc3ccccc3)cnc21 | 88% | 108% (inactive) | 88% (inactive) | 107% (inactive) | 90.9% (inactive) | -4.92% (inactive) | 95.8% | 90.9% | 0.92% (inactive) | -6.13% (inactive)
4 | CN(C(=O)c1ccno1)c1nnc(-c2cnccn2)s1 | 107% | 102% (inactive) | 107% (inactive) | 108% (inactive) | 103% (inactive) | 6.98% (inactive) | 95.9% | 103% | -6.22% (inactive) | 1.83% (inactive)
5 | COc1ccc(CN(CC(=O)NCc2ccco2)C(=O)CCC(=O)Nc2nccs2)cc1 | 96% | 104% (inactive) | 96% (inactive) | 85.5% (inactive) | 101% (inactive) | 11% (inactive) | 89.6% | 101% | 1.22% (inactive) | -2.13% (inactive)
6 | O=C(CCC(=O)N(c1cccc(F)c1)C(C(=O)NC1CCCC1)c1ccncc1)Nc1cccnc1 (stereo not given) | 100% | 95.5% (inactive) | 100% (inactive) | 97.1% (inactive) | 91.7% (inactive) | -4.02% (inactive) | 95.8% | 91.7% | -0.8% (inactive) | 2.74% (inactive)
7 | O=C(CN1C(=O)c2ccccc2C1=O)Nc1ccccc1C(=O)N1CCCC1 | 83% | 90.5% (inactive) | 83% (inactive) | 96% (inactive) | 109% (inactive) | 19.7% (inactive) | 89% | 109% | -3.78% (inactive) | 1.59% (inactive)
8 | CCOC(=O)C1C(=O)N(C(=O)c2ccc(OC)cc2)CC1c1ccccc1 (stereo not given) | 91.5% | 94.5% (inactive) | 91.5% (inactive) | 83.3% (inactive) | 86.6% (inactive) | 1.9% (inactive) | 84.7% | 86.6% | -0.65% (inactive) | -5.41% (inactive)
9 | CCOc1ccc(N(CC(=O)NC2CCCC2)S(=O)(=O)c2c(C)[nH]c(=O)[nH]c2=O)cc1 | 87% | 104% (inactive) | 87% (inactive) | 96.4% (inactive) | 101% (inactive) | 17.2% (inactive) | 83.4% | 101% | 0.4% (inactive) | -3.28% (inactive)
10 | COc1ccc(Cl)cc1NC(=O)c1oc(C)nc1C | 91% | 71.5% (inactive) | 91% (inactive) | 91% (inactive) | 90.1% (inactive) | -2.13% (inactive) | 92.3% | 90.1% | -5.95% (inactive) | 6.5% (inactive)
11 | O=C(CSc1n[nH]c(-c2cccs2)n1)N1CCN(S(=O)(=O)c2ccccc2)CC1 | 80.5% | 78.5% (inactive) | 80.5% (inactive) | 97.4% (inactive) | 102% (inactive) | -3.67% (inactive) | 106% | 102% | 0.91% (inactive) | 9.84% (inactive)
12 | COC(=O)C1=C(C)NC(=O)C1(NC(=O)c1cccnc1)C(F)(F)F (stereo not given) | 126% | 96.5% (inactive) | 126% (inactive) | 99.4% (inactive) | 103% (inactive) | 14% (inactive) | 88.7% | 103% | -2.5% (inactive) | 0.55% (inactive)
13 | CCOC(=O)C(NC(=O)c1ccccc1)(Nc1cc(C)on1)C(F)(F)F (stereo not given) | 106% | 90.5% (inactive) | 106% (inactive) | 101% (inactive) | 97.7% (inactive) | 11.1% (inactive) | 86.6% | 97.7% | -0.93% (inactive) | -1.61% (inactive)
14 | Cc1[nH]c(=O)[nH]c(=O)c1S(=O)(=O)Nc1ccc(Oc2ccccc2)cc1 | 96% | 84.5% (inactive) | 96% (inactive) | 93.6% (inactive) | 97.8% (inactive) | 10.3% (inactive) | 87.5% | 97.8% | -0.66% (inactive) | 1.45% (inactive)
15 | Cc1ccc(-c2nnn(CC(=O)NC3CC4CCC3C4)n2)cc1 (stereo not given) | 109% | 91% (inactive) | 109% (inactive) | 118% (inactive) | 93.3% (inactive) | 5.1% (inactive) | 88.2% | 93.3% | -6.58% (inactive) | -6.77% (inactive)
16 | CCn1c(SCc2nc3ccccc3c(=O)[nH]2)nnc1-c1cccnc1 | 84.5% | 98% (inactive) | 84.5% (inactive) | 104% (inactive) | 95.2% (inactive) | 4.33% (inactive) | 90.9% | 95.2% | -0.13% (inactive) | -0.16% (inactive)
17 | COc1cccc(N2C(=O)C(O)=C(C(C)=O)C2c2ccc(OC)c(OC)c2)c1 (stereo not given) | 94.5% | 94% (inactive) | 94.5% (inactive) | 109% (inactive) | 100% (inactive) | 7.03% (inactive) | 93% | 100% | 0.26% (inactive) | 4.75% (inactive)
18 | Cc1cccc(-n2nnc(C(=O)NCc3ccccc3)c2N)c1 | 110% | 84.5% (inactive) | 110% (inactive) | 102% (inactive) | 90.4% (inactive) | 3.36% (inactive) | 87% | 90.4% | 0.92% (inactive) | -3.45% (inactive)
19 | O=C(CCC(=O)c1cccs1)NCc1ccccc1 | 102% | 114% (inactive) | 102% (inactive) | 98.2% (inactive) | 97.8% (inactive) | -0.02% (inactive) | 97.8% | 97.8% | -3.64% (inactive) | -2.22% (inactive)
20 | O=C(Oc1ccc(Cl)cc1N1C(=O)CCC1=O)c1ccco1 | 96.5% | 74% (inactive) | 96.5% (inactive) | 78% (inactive) | 90.9% (inactive) | 3.6% (inactive) | 87.3% | 90.9% | -3.65% (inactive) | 2.46% (inactive)
21 | COc1ccc(-c2nnc(SCCC(=O)O)n2-c2ccccc2)cc1 | 113% | 96.5% (inactive) | 113% (inactive) | 96.1% (inactive) | 95.2% (inactive) | -2.17% (inactive) | 97.3% | 95.2% | -0.53% (inactive) | -0.49% (inactive)
22 | CC(C)(C)n1nnnc1CN1CCC(NC(=O)NC2CCCCC2)CC1 | 95% | 72% (inactive) | 95% (inactive) | 97% (inactive) | 106% (inactive) | 15.1% (inactive) | 91.3% | 106% | -5.53% (inactive) | -2.5% (inactive)
23 | O=C(OCc1nnc(-c2ccccc2)o1)C1=COCCO1 | 100% | 94% (inactive) | 100% (inactive) | 101% (inactive) | 92.1% (inactive) | -0.965% (inactive) | 93% | 92.1% | -8.67% (inactive) | -1.97% (inactive)
24 | Cc1nc2scc(-c3cccs3)c2c(=O)n1-n1cccc1 | 92% | 107% (inactive) | 92% (inactive) | 82.3% (inactive) | 99.3% (inactive) | 14.4% (inactive) | 84.8% | 99.3% | -1.79% (inactive) | -7.83% (inactive)
25 | CCCCC(=O)NCCc1ccc(S(N)(=O)=O)cc1 | 104% | 104% (inactive) | 104% (inactive) | 95.4% (inactive) | 97.1% (inactive) | 9.4% (inactive) | 87.7% | 97.1% | -2.16% (inactive) | 2.62% (inactive)
26 | COc1ccccc1NC(=O)C1=C(C)Nc2nnnn2C1c1ccccc1OC (stereo not given) | 94% | 76.5% (inactive) | 94% (inactive) | 113% (inactive) | 98.9% (inactive) | 10.4% (inactive) | 88.5% | 98.9% | -4.16% (inactive) | -1.5% (inactive)
27 | CSC1=NCCN1C(=O)c1ccc(S(=O)(=O)N2CCCC2)cc1 | 111% | 107% (inactive) | 111% (inactive) | 91.2% (inactive) | 91.3% (inactive) | -1.11% (inactive) | 92.4% | 91.3% | 0.77% (inactive) | -3.17% (inactive)
28 | CCOC(=O)C(C)n1cnc2c(nnn2Cc2ccc(C)cc2)c1=O (stereo not given) | 116% | 95.5% (inactive) | 116% (inactive) | 104% (inactive) | 91.9% (inactive) | 3.18% (inactive) | 88.7% | 91.9% | -9.73% (inactive) | 1.9% (inactive)
29 | CC(C(=O)NC1CCCCCC1)N(c1ccccc1)S(C)(=O)=O (stereo not given) | 112% | 97.5% (inactive) | 112% (inactive) | 114% (inactive) | 109% (inactive) | 6.19% (inactive) | 103% | 109% | -2.24% (inactive) | 2.79% (inactive)
